Source: ChEMBL document CHEMBL1124505, “Inhibition of aminopeptidases by peptides containing ketomethylene and hydroxyethylene amide bond replacements” (J Med Chem, 1989)
Values belong to the molecule of their own block, whether it stands above or below them.

Key:
Aminopeptidase B [1] = target: T1, Aminopeptidase B (Rattus norvegicus, UniProt O09175); assay: Competitive inhibition of aminopeptidase B or arginyl aminopeptidase purified from rat liver; Ki value reporting the slope effect(Kis)
T1 sequence (O09175 whole entry): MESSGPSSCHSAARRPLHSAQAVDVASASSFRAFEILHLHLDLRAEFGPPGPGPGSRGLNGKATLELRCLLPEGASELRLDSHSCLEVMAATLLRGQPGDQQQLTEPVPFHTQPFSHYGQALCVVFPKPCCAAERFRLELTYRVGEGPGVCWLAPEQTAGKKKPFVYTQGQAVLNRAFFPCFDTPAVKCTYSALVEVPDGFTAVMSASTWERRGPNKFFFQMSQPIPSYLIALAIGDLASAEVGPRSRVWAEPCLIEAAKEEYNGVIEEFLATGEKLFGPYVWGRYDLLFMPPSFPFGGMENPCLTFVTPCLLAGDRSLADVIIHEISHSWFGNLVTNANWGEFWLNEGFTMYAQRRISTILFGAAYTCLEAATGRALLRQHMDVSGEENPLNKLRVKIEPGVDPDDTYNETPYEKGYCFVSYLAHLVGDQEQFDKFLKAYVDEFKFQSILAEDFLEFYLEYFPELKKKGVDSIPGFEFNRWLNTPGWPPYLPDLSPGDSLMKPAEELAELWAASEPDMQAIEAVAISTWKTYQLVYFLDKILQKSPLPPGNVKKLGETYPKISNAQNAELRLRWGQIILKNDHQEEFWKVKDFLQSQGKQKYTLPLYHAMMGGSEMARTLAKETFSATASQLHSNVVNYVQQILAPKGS
Outline: (§1)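 Arginyl aminopeptidase purified from rat liver. Substrate L-arginine p-nitroanilide in 0.10 M PIPES, pH 7.0, with 0.20 M NaCl and 1 mM DTT, at 25 °C. Initial velocities read as p-nitroaniline release at 405 nm (E = 9620 L/mol·cm). Slow-binding inhibitors preincubated 15 min with enzyme before substrate was added; others started by adding enzyme.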

Aminopeptidase B [2] = target: T1, Aminopeptidase B; assay: (§2) Inhibition of aminopeptidase B or arginyl aminopeptidase purified from rat liver; outline: as §1
Renin = target: T2, Renin (Homo sapiens, UniProt P00797); assay: Inhibition of enzyme renin
T2 sequence (P00797 whole entry): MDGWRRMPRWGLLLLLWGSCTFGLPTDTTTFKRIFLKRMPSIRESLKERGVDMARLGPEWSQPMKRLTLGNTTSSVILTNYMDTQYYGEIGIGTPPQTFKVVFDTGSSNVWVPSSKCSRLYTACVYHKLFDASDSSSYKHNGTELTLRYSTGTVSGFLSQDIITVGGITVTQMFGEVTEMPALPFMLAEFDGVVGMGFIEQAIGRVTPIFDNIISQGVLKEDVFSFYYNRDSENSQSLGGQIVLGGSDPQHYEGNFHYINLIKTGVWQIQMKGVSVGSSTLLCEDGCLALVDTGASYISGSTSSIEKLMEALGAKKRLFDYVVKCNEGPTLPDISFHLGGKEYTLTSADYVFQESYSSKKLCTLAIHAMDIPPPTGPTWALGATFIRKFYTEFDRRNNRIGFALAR

Aminopeptidase B [3] = target: T1, Aminopeptidase B; assay: as §2; assay type: tissue-based
Outline: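 Initial rates taken as p-nitroaniline release at 405 nm. Slow-binding inhibitors were preincubated with enzyme 15 min before substrate was added; others were started with enzyme.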

Pancreatic elastase = Pancreatic elastase (Sus scrofa, UniProt P08419+P00772); assay: Inhibition of porcine pancreatic elastase; assay type: protein assay
Aminopeptidase B [4] = target: T1, Aminopeptidase B; assay: Competitive inhibition of aminopeptidase B or arginyl aminopeptidase purified from rat liver; outline: as §1
Aminopeptidase B [5] = target: T1, Aminopeptidase B; assay: Non-competitive inhibition of aminopeptidase B or arginyl aminopeptidase purified from rat liver; Ki value reporting the intercept effect(Kii); outline: as §1
Aminopeptidase B [6] = target: T1, Aminopeptidase B; assay: Non-competitive inhibition of aminopeptidase B or arginyl aminopeptidase purified from rat liver; Ki value reporting the Kid; outline: as §1
Aminopeptidase B [7] = target: T1, Aminopeptidase B; assay: Non-competitive inhibition of aminopeptidase B or arginyl aminopeptidase purified from rat liver; Ki value reporting the slope effect(Kis); outline: as §1

Ki (Aminopeptidase B [1]): 36 µM
SMILES: CC(C)CCNC(=O)[C@@H](NC(=O)[C@H](CC(=O)[C@@H](N)CC(C)C)Cc1ccccc1)C(C)C

IC50 (Aminopeptidase B [2]): > 600 µM
SMILES: CC(C)CCNC(=O)C(NC(=O)C(Cc1ccccc1)CC(O)C(N)CC(C)C)C(C)C (stereo unspecified)

Ki (Aminopeptidase B [1]): 0.17 µM
SMILES: CC(C)C[C@H](N)C(=O)CC(Cc1ccccc1)C(=O)O (stereo partly specified)

IC50 (Aminopeptidase B [4]): > 400 µM
SMILES: CC(C)CCNC(=O)[C@@H](NC(=O)[C@H](C)CC(=O)[C@@H](N)CC(C)C)C(C)C

Ki (Aminopeptidase B [1]): 130 µM
SMILES: CC(C)CC(N)C(=O)CC(C)C(=O)O (stereo unspecified)

Ki (Aminopeptidase B [5]): 2 µM | Ki (Aminopeptidase B [6]): 2.8 µM | Ki (Aminopeptidase B [7]): 8.8 µM
SMILES: CC(CC(=O)[C@@H](N)CCCCN)C(=O)NC(Cc1ccccc1)C(=O)O (stereo partly specified)

The next lines start with the molecule.

SMILES: NCCCC[C@H](N)C(=O)CC(Cc1ccccc1)C(=O)O (stereo partly specified)
Ki (Aminopeptidase B [1]): 0.004 µM

SMILES: CC(C)C[C@H](CN[C@H](CC(C)C)C(=O)N[C@H](C(=O)N[C@@H](Cc1ccc(O)cc1)C(=O)O)C(C)C)NC(=O)C(Cc1c[nH]cn1)NC(=O)[C@H](Cc1ccccc1)NC(=O)[C@@H]1CCCN1C(=O)C(N)Cc1c[nH]cn1 (stereo in doubt)
Ki (Renin): 1 µM

SMILES: NC(N)=NCCC[C@H](N)C(=O)C[C@@H](Cc1ccccc1)C(=O)O
Ki (Aminopeptidase B [3]): 0.0025 µM

SMILES: COC(=O)CCC(=O)C(C)NC(=O)c1ccccc1 (stereo unspecified)
Ki (Pancreatic elastase): 4200 µM

SMILES: CC(C)C[C@@H](N)C(=O)CC(Cc1ccccc1)C(=O)O (stereo partly specified)
Ki (Aminopeptidase B [1]): 0.77 µM

SMILES: CC(CC(=O)[C@@H](N)CCCCN)C(=O)O (stereo partly specified)
Ki (Aminopeptidase B [1]): 2 µM

SMILES: N=C(N)NCCC[C@H](N)C(=O)C[C@@H](Cc1ccc(O)cc1)C(=O)O
Ki (Aminopeptidase B [3]): 0.00084 µM

SMILES: CC(C)C[C@H](NC(=O)[C@@H](O)[C@H](N)Cc1ccccc1)C(=O)O [UBENIMEX]
Ki (Aminopeptidase B [3]): 0.014 µM
